Laboratory results published in ChEMBL document CHEMBL4725237, “Synthesis and biological evaluation of triazolyl-substituted benzyloxyacetohydroxamic acids as LpxC inhibitors” (Bioorg Med Chem, 2020).
Converted amounts (≈) assume the structure as drawn.

Columns and labels:
[1] = system: Escherichia coli; assay: Antibacterial activity against Escherichia coli D22 incubated assessed as prevention of visible growth for 20 hrs by two-fold serial microbroth dilution method; assay type: functional
How it was run: (§1)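 Broth microdilution in LB with 5% DMSO. Overnight cultures (LB, 37 °C, 200 rpm) were diluted 1:100 and added to a twofold compound dilution series in DMSO, giving 5·10^6 cfu·mL⁻¹ and final compound 64 to 0.25 µg·mL⁻¹. Plates were incubated 20 h at 37 °C. MIC was taken as the lowest concentration with no visible growth. At least three runs on separate days.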

[2] = system: Escherichia coli; assay: Antibacterial activity against Escherichia coli BL21 (DE3) assessed as prevention of visible growth incubated for 20 hrs by two-fold serial microbroth dilution method; assay type: functional; how it was run: as §1
[3] = system: Escherichia coli; assay: Antibacterial activity against Escherichia coli D22 assessed as zone of growth inhibition at 10 mmol incubated for overnight by disc diffusion method; assay type: functional; conditions: dose 10 mM; time 12 hrs
How it was run: (§2)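 Overnight LB cultures (37 °C, 200 rpm), 150 µL spread on LB agar. 15 µL of compound (10 mM stock in DMSO) was applied to 6 mm filter paper disks, with DMSO as negative and CHIR-090 as positive control. Plates were incubated overnight at 37 °C and the diameter of the growth-inhibition zone was measured. At least three runs on separate days.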

[4] = system: Escherichia coli; assay: Antibacterial activity against Escherichia coli BL21 (DE3) assessed as zone of growth inhibition at 10 mmol incubated for overnight by disc diffusion method; assay type: functional; conditions: dose 10 mM; time 12 hrs; how it was run: as §2
[5] = Inhibition of LpxC C63A mutant in Escherichia coli […] preincubated for 30 mins followed by incubation for 10 mins by spectrophotometric analysis

Row | SMILES | MIC [1] [µg/mL] | MIC [2] [µg/mL] | inhibition zone (IZ) [3] [mm] | inhibition zone (IZ) [4] [mm] | IC50 [5] [µM]
1 | O=C(CO[C@@H](Cn1ccnn1)c1ccc(C#Cc2ccccc2)cc1)NO | ≥ 32 | > 64 | 11 | <6 | > 200
2 | O=C(CO[C@H](Cn1ccnn1)c1ccc(OCc2ccccc2)cc1)NO | > 64 | > 64 | 15 | <6 | > 200
3 | O=C(CO[C@H](Cn1cc(-c2ccccc2)nn1)c1ccc(C#Cc2ccccc2)cc1)NO | 0.25 (≈ 0.57 µM) | > 64 | 12.3 | <6 | 10.4
4 | C[C@@H](O)[C@H](NC(=O)c1ccc(C#Cc2ccc(CN3CCOCC3)cc2)cc1)C(=O)NO | 0.031 (≈ 0.0709 µM) | 0.25 (≈ 0.571 µM) | 37.5 | 31.7 | 0.076
5 | O=C(CO[C@H](Cn1cc(-c2ccccc2)nn1)c1ccc(OCc2ccccc2)cc1)NO | 32 (≈ 72 µM) | > 64 | 10 | <6 | > 200
6 | O=C(CO[C@H](Cn1cc(CO)nn1)c1ccc(C#Cc2ccccc2)cc1)NO | 4 (≈ 10.2 µM) | > 64 | 20.7 | <6 | 8.5
7 | O=C(CO[C@H](Cn1nncc1-c1ccccc1)c1ccc(C#Cc2ccccc2)cc1)NO | 8 (≈ 18.2 µM) | > 64 | 10.7 | <6 | > 20
8 | O=C(CO[C@@H](CO)c1ccc(C#Cc2ccccc2)cc1)NO | 32 (≈ 103 µM) | > 64 | 13 | <6 | > 200
9 | O=C(CO[C@H](Cn1ccnn1)c1ccc(C#Cc2ccccc2)cc1)NO | 1 (≈ 2.76 µM) | > 64 | 21 | <6 | 36
10 | O=C(CO[C@H](Cn1nncc1CO)c1ccc(C#Cc2ccccc2)cc1)NO | 1 (≈ 2.55 µM) | > 64 | 29.5 | 10.3 | 23.4
11 | O=C(CO[C@@H](Cn1cc(-c2ccccc2)nn1)c1ccc(C#Cc2ccccc2)cc1)NO | 32 (≈ 73 µM) | > 64 | 8.7 | <6 | > 200
12 | O=C(CO[C@H](CO)c1ccc(C#Cc2ccccc2)cc1)NO | 1 (≈ 3.21 µM) | 64 (≈ 206 µM) | 20.5 | 9.5 | 86.2
